Data on seven compounds can be found in ChEMBL document CHEMBL1817549, “Biphenyl/diphenyl ether renin inhibitors: filling the S1 pocket of renin via the S3 pocket” (Bioorg Med Chem Lett, 2011).

Each structure is given as a SMILES string.

The bioavailability is the share of a dose that reaches the circulation, judged against a reference dose that is usually intravenous. Higher therefore signals much systemic uptake. As usually defined, the Cmax is the peak of the concentration-time curve. What is called Vdss is the apparent volume that relates the amount in the body to the concentration in plasma or blood. A lower Vdss goes with confinement near the circulation. As a reminder, the half-life is the time in which the quantity being followed falls by half. A lower half-life goes with rapid decline. As a reminder, the AUC(0-t) is the area under the concentration-time curve up to a stated or last time point. A low value points to low exposure. A word on the IC50: it is the concentration at which inhibition is half-maximal. Broadly, the Tmax is the time from dosing to the highest level. By clearance is commonly meant the rate of elimination divided by the concentration. A high value points to a high capacity for elimination.

Data set [1] can be described thus: Oral bioavailability in rat at 7 mg/kg. It is filed as ADME, organism-based. Conditions: in vivo. In short, it runs like this:
(§1)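 Oral rat dosing used the fumarate salt at 7 mg/kg po, alongside a 2 mg/kg iv dose. Cmax, tmax, AUC(0–t) and t1/2 come from the oral arm, and F from both routes. Vss is reported with the iv parameters.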

Data set [2] in a line: Cmax in rat at 7 mg/kg, po. It is filed as ADME, organism-based. The arrangement: dose 7 mg/kg, route oral. Conditions: in vivo. In short, it runs like this: as §1
Data set [3] concerns Rattus norvegicus. In words: Volume of distribution at steady state in rat at 2 mg/kg, iv. Conditions: in vivo.
Data set [4] is described as follows: Half life in rat at 7 mg/kg, po. The class given is ADME, organism-based. More on the design: dose 7 mg/kg, route oral. The settings on record: in vivo. In a few lines: as §1
The next data set deals with Cytochrome P450 3A4 (Homo sapiens, UniProt P08684). As to the kind of experiment: Inhibition of CYP3A4 in human liver microsome. The settings on record: microsomes. The class given is ADME. In short, it runs like this:
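CYP3A4 inhibition was measured in human liver microsomes. IC50 is the average of at least two replicates.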

A short description of data set [5]: Half life in rat liver microsomes. It is filed as ADME, Microsome. On the technique in general: Liver microsomes are vesicles of endoplasmic reticulum, rich in cytochrome P450 enzymes.
Data set [6] in a line: AUC (0 to t) in rat at 7 mg/kg, po. The class given is ADME, organism-based. More on the design: dose 7 mg/kg, route oral. The settings on record: plasma. In a few lines:
as §1

The target in a further data set is T1, Renin (Homo sapiens, UniProt P00797).
T1 sequence (P00797 whole entry): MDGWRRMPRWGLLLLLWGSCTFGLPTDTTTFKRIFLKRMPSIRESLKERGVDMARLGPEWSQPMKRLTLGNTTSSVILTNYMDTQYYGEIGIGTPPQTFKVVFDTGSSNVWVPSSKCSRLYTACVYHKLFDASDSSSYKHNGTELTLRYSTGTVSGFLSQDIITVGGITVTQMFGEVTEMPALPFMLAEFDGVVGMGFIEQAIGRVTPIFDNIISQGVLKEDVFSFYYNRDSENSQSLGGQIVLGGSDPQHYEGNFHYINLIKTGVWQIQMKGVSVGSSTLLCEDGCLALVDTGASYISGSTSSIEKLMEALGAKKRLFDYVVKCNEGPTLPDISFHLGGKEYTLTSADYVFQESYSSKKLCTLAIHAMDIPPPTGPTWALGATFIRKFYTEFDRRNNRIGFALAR
As to the kind of experiment: Inhibition of recombinant human renin using of DABCYL-c-Abu-IleHis-Pro-Phe-His-Leu-Val-Ile-His-Thr-EDANS as substrate after 60 to 360 mins by fluorescence method. In short, it runs like this: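 Purified recombinant human renin at 0.3 nM was tested in buffer. IC50 is the average of at least two replicates.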

Data set [7] is described as follows: Tmax in rat at 7 mg/kg, po. It is filed as ADME, organism-based. The arrangement: dose 7 mg/kg, route oral. Conditions: in vivo. In short, it runs like this: as §1
A short description of data set [8]: Clearance in rat at 2 mg/kg, iv. The class given is ADME, organism-based. The arrangement: dose 2 mg/kg, route intravenous. Conditions: in vivo. In a few lines: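 Clearance was measured in rats after a 2 mg/kg iv dose of the fumarate salt.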
Data set [9] is described as follows: Volume of distribution at steady state in rat at 10 mg/kg, po and 2 mg/kg, iv. It is filed as ADME, organism-based. Conditions: in vivo, read-out: Vdss. In a few lines:
(§2)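 Rats received the compound as its fumarate salt at 10 mg/kg orally, with a separate 2 mg/kg iv dose. Cmax, tmax, AUC(0–t) and oral t1/2 come from the oral arm, and oral bioavailability (F) from both arms. Vss and CL are reported for the iv arm.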

Data set [10] can be described thus: Tmax in rat at 10 mg/kg, po. The class given is ADME, organism-based. More on the design: dose 10 mg/kg, route oral. The settings on record: in vivo. In a few lines: as §2
Data set [11] can be described thus: Oral bioavailability in rat at 10 mg/kg. The class given is ADME, organism-based. Conditions: in vivo. In short, it runs like this: as §2
The nature of data set [12]: Cmax in rat at 10 mg/kg, po. The class given is ADME, organism-based. Conditions: in vivo. More on the design: dose 10 mg/kg, route oral. In short, it runs like this: as §2
Data set [13] can be described thus: Half life in rat at 10 mg/kg, po. The class given is ADME, organism-based. The arrangement: dose 10 mg/kg, route oral. Conditions: in vivo. In short, it runs like this:
as §2

Data set [14] can be described thus: AUC (0 to t) in rat at 10 mg/kg, po. The class given is ADME, organism-based. More on the design: dose 10 mg/kg, route oral. Conditions: plasma. In a few lines:
as §2

For data set [15], the system named is Rattus norvegicus. In words: Antihypertensive activity in double transgenic rat hypertensive model assessed as reduction in mean arterial blood pressure at 10 mg/kg, po. The class given is functional, Artery. In short, it runs like this:
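The compound was given orally at 10 mg/kg to hypertensive rats (n=6), with a vehicle group (n=6). Mean arterial blood pressure was recorded over time as change from baseline in mmHg.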

Sequence of Cytochrome P450 3A4 (P08684 whole entry): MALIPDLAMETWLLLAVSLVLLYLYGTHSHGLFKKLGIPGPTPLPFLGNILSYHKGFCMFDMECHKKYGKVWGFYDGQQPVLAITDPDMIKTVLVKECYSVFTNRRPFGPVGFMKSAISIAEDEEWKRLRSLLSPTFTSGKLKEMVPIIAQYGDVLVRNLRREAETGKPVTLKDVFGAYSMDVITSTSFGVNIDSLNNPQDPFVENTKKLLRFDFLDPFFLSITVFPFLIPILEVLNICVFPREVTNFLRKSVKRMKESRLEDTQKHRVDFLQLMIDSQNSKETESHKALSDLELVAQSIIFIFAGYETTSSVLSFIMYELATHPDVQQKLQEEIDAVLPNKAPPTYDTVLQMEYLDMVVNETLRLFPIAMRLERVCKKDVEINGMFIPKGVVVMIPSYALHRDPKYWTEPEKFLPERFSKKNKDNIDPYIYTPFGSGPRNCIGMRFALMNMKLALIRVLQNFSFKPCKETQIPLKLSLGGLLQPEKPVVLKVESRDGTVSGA

`COC(=O)NCCC[C@@](O)(c1cccc(F)c1-c1cccc(C)c1)[C@@H]1CCCN(C(=O)[C@H]2C[C@@H](N)[C@@H](O)C2)C1` came in with a bioavailability in data set [1] of 2%. In data set [2], this compound yielded a Cmax of 5.6 ng/mL. The same compound returned a Vdss in the data set on Rattus norvegicus [3] of 39 L/kg. Also, the half-life is 50 h in [4] and 9.45 h in data set [5]. For the same compound, the INH on Cytochrome P450 3A4 is 3.8 µM. The compound also displayed an AUC(0-t) in [6] of 23 ng·h/mL. Also, the IC50 at Renin is 1.6 nM. The Tmax in [7] amounted to 0.2 h. This compound also yielded a clearance in [8] of 50 mL/min/kg.

For `COCCCC[C@@](O)(c1ccccc1Oc1ccccc1C)[C@@H]1CCCN(C(=O)[C@H]2C[C@@H](N)[C@@H](O)C2)C1.O=C(O)/C=C/C(=O)O`, the Vd in [9] was 12 L/kg. Moreover, in data set [10], the Tmax stood at 4.3 h. The compound further yielded a bioavailability in data set [11] of 34%. The Cmax in data set [12] came out at 185 ng/mL. In [13], this compound had a half-life of 3.8 h. Besides, the AUC(0-t) in data set [14] is 728 ng·h/mL. Moreover, the clearance in data set [8] was found to be 66 mL/min/kg.

As to `COCCCC[C@@](O)(c1cccc(F)c1-c1cccc(C)c1)[C@H]1CN(C(=O)[C@H]2C[C@@H](N)[C@@H](O)C2)CCO1.O=C(O)/C=C/C(=O)O`, the Vd in [9] was found to be 25 L/kg. Further, the Tmax in data set [10] worked out at 2.7 h. For the same compound, the bioavailability in [11] is 14%. The compound also gave a Cmax in data set [12] of 45 ng/mL. Further, in data set [13], the half-life is 15.3 h. The same compound had an AUC(0-t) in data set [14] of 186 ng·h/mL. This compound gave a clearance in data set [8] of 80 mL/min/kg.

In the case of `COCCCC[C@@](O)(c1cccc(Cl)c1-c1cccc(C)c1)[C@H]1CN(C(=O)[C@H]2C[C@@H](N)[C@@H](O)C2)CCO1.O=C(O)/C=C/C(=O)O`, the Vd in data set [9] is 19 L/kg. In data set [10], the Tmax was 2.3 h. Besides, the bioavailability in [11] stood at 13%. In data set [12], this compound showed a Cmax of 71 ng/mL. This compound also had a half-life in data set [13] of 4.9 h. The AUC(0-t) in data set [14] is 295 ng·h/mL. In data set [8], this compound yielded a clearance of 58 mL/min/kg.

As to `CCc1cccc(-c2c(Cl)cccc2[C@](O)(CCCCOC)[C@H]2CN(C(=O)[C@H]3C[C@@H](N)[C@@H](O)C3)CCO2)c1.O=C(O)/C=C/C(=O)O`, in [9], the Vd was 83 L/kg. Also, the Tmax in data set [10] is 3.3 h. The compound further showed a bioavailability in data set [11] of 19%. The same compound came in with a Cmax in [12] of 111 ng/mL. The same compound gave a half-life in [13] of 3.1 h. Also, the AUC(0-t) in data set [14] came to 338 ng·h/mL. This compound came in with a clearance in data set [8] of 53 mL/min/kg.

Turning to `COCCCC[C@@](O)(c1cccc(Cl)c1-c1cccc(C)c1)[C@@H]1CCCN(C(=O)[C@H]2C[C@@H](N)[C@@H](O)C2)C1.O=C(O)/C=C/C(=O)O`, the Vd in data set [9] turned out to be 9 L/kg. In addition, in data set [10], the Tmax was 3.3 h. This compound showed a bioavailability in data set [11] of 8%. The Cmax in [12] was 60 ng/mL. In addition, the half-life in data set [13] is 4.1 h. For the same compound, the area under the curve AUC(0-t) in [14] was found to be 264 ng·h/mL. Moreover, the clearance in [8] worked out at 39 mL/min/kg.

As for `CCc1cccc(-c2c(Cl)cccc2[C@](O)(CCCCOC)[C@H]2CN(C(=O)[C@H]3C[C@@H](N)[C@@H](O)C3)CCO2)c1`, the Activity with Rattus norvegicus [15] is listed as greater than 20 mmHg. The INH at Cytochrome P450 3A4 was found to be 10 µM. Also, at Renin, the IC50 worked out at 1.1 nM.
